# Results as given in ChEMBL document CHEMBL3098023, “Rationally designed hybrid molecules with appreciable COX-2 inhibitory and anti-nociceptive activities” (Bioorg Med Chem Lett, 2014).
# The source made the active and inactive calls. The calls are words filed in the database; no cut-off is given here.
# What was measured:
# [1] = target: T1, Prostaglandin G/H synthase 1 (Ovis aries, UniProt P05979); assay: Inhibition of ovine COX1 using arachidonic acid as substrate incubated for 10 mins prior to substrate addition measured after 2 mins by spectrophotometry
# T1 sequence (P05979 whole entry): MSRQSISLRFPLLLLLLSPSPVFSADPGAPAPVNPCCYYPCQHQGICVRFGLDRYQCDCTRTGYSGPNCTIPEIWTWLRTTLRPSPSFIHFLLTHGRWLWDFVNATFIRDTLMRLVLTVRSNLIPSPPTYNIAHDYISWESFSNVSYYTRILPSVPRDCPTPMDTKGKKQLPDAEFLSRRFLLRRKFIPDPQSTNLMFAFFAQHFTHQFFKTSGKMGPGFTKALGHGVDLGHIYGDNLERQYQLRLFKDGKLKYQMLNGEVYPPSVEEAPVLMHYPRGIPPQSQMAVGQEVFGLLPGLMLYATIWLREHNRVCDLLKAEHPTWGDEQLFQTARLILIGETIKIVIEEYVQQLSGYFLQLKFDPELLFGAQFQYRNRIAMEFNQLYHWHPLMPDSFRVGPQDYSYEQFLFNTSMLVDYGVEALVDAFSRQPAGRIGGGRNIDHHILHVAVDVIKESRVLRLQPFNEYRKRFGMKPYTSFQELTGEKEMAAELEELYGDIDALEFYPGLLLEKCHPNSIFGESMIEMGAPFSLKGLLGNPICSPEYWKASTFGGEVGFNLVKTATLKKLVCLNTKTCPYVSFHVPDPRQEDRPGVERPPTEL
# How it was run: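 Ovine COX-1 with heme, preincubated 10 min at 37 °C with inhibitor at 10^-3 to 10^-6 M. Arachidonic acid reaction for 2 min, stopped with 1 M HCl, then stannous chloride. Prostaglandin quantified by competitive EIA with AChE tracer, Ellman's reagent read at 420 nm. Heat-inactivated enzyme for background. Run in duplicate; IC50 fitted from % inhibition against concentration.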
# [2] = target: T2, Prostaglandin G/H synthase 2 (Homo sapiens) (UniProt P35354); assay: Inhibition of human recombinant COX2 using arachidonic acid as substrate at 10^-8 to 10^-5 M incubated for 10 mins prior to substrate addition measured after 2 mins by spectrophotometry
# T2 sequence (whole entry): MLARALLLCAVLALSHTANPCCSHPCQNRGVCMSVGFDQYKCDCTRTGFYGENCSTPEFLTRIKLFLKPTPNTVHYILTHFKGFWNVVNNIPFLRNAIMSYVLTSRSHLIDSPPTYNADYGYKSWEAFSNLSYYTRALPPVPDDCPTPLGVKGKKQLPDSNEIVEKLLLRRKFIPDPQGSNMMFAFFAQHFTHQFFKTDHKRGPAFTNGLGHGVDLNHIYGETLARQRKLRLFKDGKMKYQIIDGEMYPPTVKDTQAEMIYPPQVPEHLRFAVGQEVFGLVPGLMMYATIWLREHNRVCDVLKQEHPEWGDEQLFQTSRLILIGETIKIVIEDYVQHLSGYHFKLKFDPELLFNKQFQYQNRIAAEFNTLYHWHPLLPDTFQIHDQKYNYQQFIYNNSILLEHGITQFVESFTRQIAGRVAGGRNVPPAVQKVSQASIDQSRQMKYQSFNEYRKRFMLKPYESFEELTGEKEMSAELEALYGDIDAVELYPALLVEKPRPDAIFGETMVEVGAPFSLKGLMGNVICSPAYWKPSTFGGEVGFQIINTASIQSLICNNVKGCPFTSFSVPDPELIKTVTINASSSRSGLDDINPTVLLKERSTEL
# How it was run: (§1)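 Human recombinant COX-2 or ovine COX-1 with heme in reaction buffer, preincubated with inhibitor 10 min at 37 °C. Arachidonic acid then added for 2 min, stopped with 1 M HCl, followed by stannous chloride. Prostaglandin measured by AChE-tracer EIA, 18 h at room temperature, Ellman's development, absorbance at 420 nm. Boiled enzyme as background. Duplicates; IC50 from % inhibition versus concentration plot.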
# [3] = target: T3, Prostaglandin G/H synthase 1 (Ovis aries) (UniProt P05979); assay: Inhibition of ovine COX1 using arachidonic acid as substrate at 10^-8 to 10^-5 M incubated for 10 mins prior to substrate addition measured after 2 mins by spectrophotometry; how it was run: as §1
# T3 sequence (whole entry): T1 sequence (P05979 whole entry)
# Mus musculus [4] = assay: Antinociceptive activity in Swiss albino mouse assessed as reduction in capsaicin-induced paw licking at 5 mg/kg, ip administered 30 mins prior to capsaicin-challenge; assay type: functional, organism-based; design: dose 5 mg/kg
# How it was run: (§2)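 Swiss albino mice (25–35 g) of either sex, acclimatized at least 1 h, each used once; groups of 6. Treatments given ip 30 min before intraplantar capsaicin (1.6 µg in 20 µL) into right hind paw; saline (0.5 mL) control, diclofenac 25 mg/kg reference, test doses 5 or 10 mg/kg. Time spent paw licking and twitching recorded over 10 min per animal.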
# Mus musculus [5] = assay: Antinociceptive activity in Swiss albino mouse assessed as reduction in capsaicin-induced paw licking at 10 mg/kg, ip administered 30 mins prior to capsaicin-challenge; assay type: functional, organism-based; design: dose 10 mg/kg; how it was run: as §2
# Mus musculus [6] = assay: Antinociceptive activity in Swiss albino mouse assessed as reduction in capsaicin-induced paw licking at 25 mg/kg, ip administered 30 mins prior to capsaicin-challenge; assay type: functional, organism-based; design: dose 25 mg/kg; how it was run: as §2
SMILES,IC50 [1] [µM],inhibition [2],inhibition [3],Activity (Mus musculus [4]),Activity (Mus musculus [5]),Activity (Mus musculus [6])
O=c1cc(-c2ccccc2)oc2cc(O)cc(O)c12 [CHRYSIN],39.3,–,–,–,–,–
CC1=NN(c2cccc(Cl)c2)C(=O)/C1=C\c1cn(CCCOc2cc(O)c3c(=O)cc(-c4ccccc4)oc3c2)c2ccccc12,118,–,–,inactive,Active,–
O=C(O)Cc1ccccc1Nc1c(Cl)cccc1Cl,–,–,–,–,–,Active
O=C1/C(=C\c2cn(CCCOc3cc(O)c4c(=O)cc(-c5ccccc5)oc4c3)c3ccccc23)c2ccccc2N1c1c(Cl)cccc1Cl,115,–,–,Active,Active,–

# The next lines start with results.
IC50 [1] [µM],inhibition [2],inhibition [3],SMILES,Activity (Mus musculus [4]),Activity (Mus musculus [5]),Activity (Mus musculus [6])
–,inactive,inactive,O=C1Nc2ccccc2/C1=C/c1cn(CCCCOc2cc(O)c3c(=O)cc(-c4ccccc4)oc3c2)c2ccccc12,–,–,–
–,inactive,inactive,O=C1/C(=C\c2cn(CCCCOc3cc(O)c4c(=O)cc(-c5ccccc5)oc4c3)c3ccccc23)c2ccccc2N1c1c(Cl)cccc1Cl,–,–,–
102,–,–,O=C1Nc2ccccc2/C1=C/c1cn(CCCOc2cc(O)c3c(=O)cc(-c4ccccc4)oc3c2)c2ccccc12,inactive,inactive,–
90,–,–,CC1=NN(c2cccc(Cl)c2)C(=O)/C1=C\c1cn(CCCCOc2cc(O)c3c(=O)cc(-c4ccccc4)oc3c2)c2ccccc12,Active,Active,–
